Experimental data: ChEMBL document CHEMBL1212705, “Gene expression signatures and small-molecule compounds link a protein kinase to Plasmodium falciparum motility” (Nat Chem Biol, 2008)
Activity calls are given as the source filed them. The calls are words filed in the database; no cut-off is given here.

What was measured:
Plasmodium falciparum [1] = assay: Binding affinity to Plasmodium falciparum PF14_0517 at 2.5 mM by LC/MS/MS analysis
Outline: (§1)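 P. falciparum parasite lysate was incubated with agarose-immobilized inhibitor and washed extensively. Retained proteins were eluted with urea, resolved by SDS-PAGE and identified by LC/MS/MS. In a competition arm, free inhibitor (2.5 mM) was added to the lysate before incubation with the beads under identical conditions.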

Plasmodium falciparum [2] = assay: Binding affinity to Plasmodium falciparum PFI0180w at 2.5 mM by LC/MS/MS analysis; outline: as §1
Plasmodium falciparum [3] = assay: Binding affinity to Plasmodium falciparum PF13_0238 at 2.5 mM by LC/MS/MS analysis; outline: as §1
Plasmodium falciparum [4] = assay: Binding affinity to Plasmodium falciparum PFI1680w at 2.5 mM by LC/MS/MS analysis; outline: as §1
[5] = Inhibition of GST-fused Plasmodium falciparum recombinant CDPK1 expressed in Escherichia coli Rosetta 2 assessed as inhibition of [gamma-33P]ATP incorporation into substrate peptide by scintillation counting
Plasmodium falciparum [6] = assay: Binding affinity to Plasmodium falciparum CDPK1 at 2.5 mM by LC/MS/MS analysis; outline: as §1
Plasmodium falciparum [7] = assay: Upregulation of DNA replication gene expression in Plasmodium falciparum at 460 nM after 48 hrs by microarray analysis; format: functional, organism-based
Outline: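 P. falciparum 3D7 was grown in human O+ erythrocytes. Heterogeneous, unsynchronized parasites were incubated with 460 nM compound for 24 or 48 h, then compared with untreated parasites on a full-genome microarray. Transcript changes were called by a statistical test.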

Toxoplasma gondii [8] = assay: Antimicrobial activity against Toxoplasma gondii […] infected in african green monkey BSC1 cells assessed as parasite invasion at 12.5 uM after 48 hrs by microscopy relative to control; format: functional, BSC-1
Toxoplasma gondii [9] = assay: Antimicrobial activity against Toxoplasma gondii […] infected in african green monkey BSC1 cells assessed as parasite invasion at 6.25 uM after 48 hrs by microscopy relative to control; format: functional, BSC-1
Toxoplasma gondii [10] = assay: Antimicrobial activity against Toxoplasma gondii […] infected in african green monkey BSC1 cells assessed as inhibition of parasite invasion at 1.56 uM after 48 hrs by microscopy relative to control; format: functional, organism-based; conditions: BSC-1
Plasmodium falciparum [11] = assay: Antiplasmodial activity against multidrug-resistant Plasmodium falciparum Dd2 after 72 hrs by SYBR green assay; format: functional, organism-based; conditions: Dd2, 72 h
Outline: (§2)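 Parasites grown in human O+ erythrocytes in RPMI with human serum and albumax. For the assay, serially diluted compounds were added to screening medium (RPMI, 4.16 mg/ml albumax) at 2.5% hematocrit and 0.3% parasitemia, then incubated 72 h in 93% N2/4% CO2/3% O2. DMSO served as baseline and uninfected erythrocytes as background. SYBR Green fluorescence was read at 520 nm to give EC50.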

Plasmodium falciparum [12] = assay: Antiplasmodial activity against pyrimethamine-resistant Plasmodium falciparum HB3 after 72 hrs by SYBR green assay; format: functional, organism-based; conditions: HB3, 72 h; outline: as §2
[13] = Cytotoxicity against human HeLa cells after 72 hrs by Cell Titer Glo assay; format: cell-based; conditions: read-out: ED50
Outline: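 Cells were seeded at 250 per well in DMEM with 5% FBS in 1,536-well plates, and compound was added the next day. Culture ran 72 h, matching the parasite proliferation assay. Viability was read by Cell Titer Glo luminescence, and EC50 was derived.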

[14] = Inhibition of GST-fused Plasmodium falciparum recombinant CDPK5 expressed in Escherichia coli Rosetta 2 assessed as inhibition of [gamma-33P]ATP incorporation into substrate peptide by scintillation counting
Plasmodium falciparum [15] = assay: Binding affinity to Plasmodium falciparum PF10_0153 at 2.5 mM by LC/MS/MS analysis; outline: as §1
Plasmodium falciparum [16] = assay: Binding affinity to Plasmodium falciparum PF11_0351 at 2.5 mM by LC/MS/MS analysis; outline: as §1
Plasmodium falciparum [17] = assay: Binding affinity to Plasmodium falciparum PF13_0116 at 2.5 mM by LC/MS/MS analysis; outline: as §1
Plasmodium falciparum [18] = assay: Binding affinity to Plasmodium falciparum PF10_0363 at 2.5 mM by LC/MS/MS analysis; outline: as §1
Plasmodium falciparum [19] = assay: Binding affinity to Plasmodium falciparum PF14_0359 at 2.5 mM by LC/MS/MS analysis; outline: as §1
Plasmodium falciparum [20] = assay: Binding affinity to Plasmodium falciparum MAL7P1.228 at 2.5 mM by LC/MS/MS analysis; outline: as §1
Plasmodium falciparum [21] = assay: Binding affinity to Plasmodium falciparum PF14_0393 at 2.5 mM by LC/MS/MS analysis; outline: as §1
Plasmodium falciparum [22] = assay: Binding affinity to Plasmodium falciparum PF14_0102 at 2.5 mM by LC/MS/MS analysis; outline: as §1
Plasmodium falciparum [23] = assay: Binding affinity to Plasmodium falciparum PF11_0037 at 2.5 mM by LC/MS/MS analysis; outline: as §1
Plasmodium falciparum [24] = assay: Binding affinity to Plasmodium falciparum PF10_0268 at 2.5 mM by LC/MS/MS analysis; outline: as §1
Plasmodium falciparum [25] = assay: Binding affinity to Plasmodium falciparum PFL0185c at 2.5 mM by LC/MS/MS analysis; outline: as §1
Plasmodium falciparum [26] = assay: Binding affinity to Plasmodium falciparum PF14_0186 at 2.5 mM by LC/MS/MS analysis; outline: as §1
Plasmodium falciparum [27] = assay: Binding affinity to Plasmodium falciparum PF14_0541 at 2.5 mM by LC/MS/MS analysis; outline: as §1
Plasmodium falciparum [28] = assay: Binding affinity to Plasmodium falciparum PF14_0439 at 2.5 mM by LC/MS/MS analysis; outline: as §1
Plasmodium falciparum [29] = assay: Binding affinity to Plasmodium falciparum PF14_0096 at 2.5 mM by LC/MS/MS analysis; outline: as §1
Plasmodium falciparum [30] = assay: Binding affinity to Plasmodium falciparum PFE1155c at 2.5 mM by LC/MS/MS analysis; outline: as §1
[31] = Cmax in BALB/c mouse at 20 mg/kg single oral dose after 24 hrs by LC/MS/MS analysis; conditions: in vivo
[32] = Plasma concentration in BALB/c mouse at 20 mg/kg single oral dose after 24 hrs by LC/MS/MS analysis
Plasmodium falciparum [33] = assay: Antimicrobial activity against Plasmodium falciparum 3D7 infected in human erythrocytes after 48 hrs by microscopy
Plasmodium falciparum [34] = assay: Antimicrobial activity against Plasmodium falciparum 3D7 schizonts infected in human erythrocytes assessed as effect on parasitemia at 225 to 450 nM after 32 hrs by microscopy
Plasmodium falciparum [35] = assay: Antimicrobial activity against Plasmodium falciparum 3D7 schizonts infected in human erythrocytes assessed as effect on parasitemia at 225 to 450 nM after 48 hrs by microscopy
Toxoplasma gondii [36] = assay: Antimicrobial activity against Toxoplasma gondii […] infected in african green monkey BSC1 cells assessed as parasite invasion at 100 uM after 90 mins by microscopy relative to control
Plasmodium falciparum [37] = assay: Antimicrobial activity against Plasmodium falciparum schizonts infected in human erythrocytes assessed as minimal effect on parasite cell cycle at 450 nM treated 12 hrs after release of ring stage by microscopy

N[C@H]1CC[C@H](Nc2nc(Nc3ccc(C(=O)N4CCCCC4)cc3)c3ncn(-c4cccc(F)c4)c3n2)CC1 [PURFALCAMINE]
Activity (Plasmodium falciparum [1]): inactive
Activity (Plasmodium falciparum [2]): inactive
Activity (Plasmodium falciparum [3]): inactive
Activity (Plasmodium falciparum [4]): inactive
IC50 [5]: 17 nM
Activity (Plasmodium falciparum [6]): Active
Activity (Plasmodium falciparum [7]): Active
Activity (Toxoplasma gondii [8]): 20%
Activity (Toxoplasma gondii [9]): 20%
inhibition (Toxoplasma gondii [10]): inactive
EC50 (Plasmodium falciparum [11]): 259 nM
EC50 (Plasmodium falciparum [12]): 178 nM
CC50 at 72 h [13]: 7030 nM
IC50 [14]: > 3500 nM
Activity (Plasmodium falciparum [15]): inactive
Activity (Plasmodium falciparum [16]): inactive
Activity (Plasmodium falciparum [17]): inactive
Activity (Plasmodium falciparum [18]): inactive
Activity (Plasmodium falciparum [19]): inactive
Activity (Plasmodium falciparum [20]): inactive
Activity (Plasmodium falciparum [21]): inactive
Activity (Plasmodium falciparum [22]): inactive
Activity (Plasmodium falciparum [23]): inactive
Activity (Plasmodium falciparum [24]): inactive
Activity (Plasmodium falciparum [25]): inactive
Activity (Plasmodium falciparum [26]): inactive
Activity (Plasmodium falciparum [27]): inactive
Activity (Plasmodium falciparum [28]): inactive
Activity (Plasmodium falciparum [29]): inactive
Activity (Plasmodium falciparum [30]): inactive
Cmax [31]: 2600 nM
concentration at 24 h [32]: 23 nM
EC90 (Plasmodium falciparum [33]; Plasmodium falciparum 3D7): 414 nM
EC50 (Plasmodium falciparum [33]; Plasmodium falciparum 3D7, 48 h): 230 nM
inhibition (Plasmodium falciparum [34]): inactive
Activity (Plasmodium falciparum [35]): Active
Activity (Toxoplasma gondii [36]): <=20%
Activity (Plasmodium falciparum [37]): Active
